Data on one compound can be found in ChEMBL document CHEMBL4257584, “Sterol 14α-Demethylase Structure-Based Optimization of Drug Candidates for Human Infections with the Protozoan Trypanosomatidae” (J Med Chem, 2018).

Some results are limits rather than exact numbers.

The term Cmax denotes the peak of the concentration-time curve. For orientation: logP means a log measure of how a compound divides between an organic and an aqueous phase. Read a high logP as a more lipophilic compound.

Series [1] can be described thus: Cmax in BALB/c mouse at 25 mg/kg, po via gavage measured after 2 hrs post dose by […]. Type of series: ADME, organism-based. Set-up: dose 25 mg/kg, route oral. The settings on record: in vivo. The gist of the method: (§1)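 Single oral gavage dose of 25 mg/kg in BALB/c mice; blood sampled at 1, 2, 4, 6, 10, 16, 24 h. Plasma is diluted in PBS with ketoconazole internal standard, extracted with 80% acetonitrile, dried and redissolved. Analysed by reversed-phase HPLC with UV at 291/250 nm, 0.1 μM detection limit. Lifetime is time until undetectable.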

A short description of series [2]: Half life in human liver microsomes at 1 uM preincubated for 5 mins followed by NADPH addition and measured by LC/MS/MS analysis. It is filed as ADME, microsome. The settings on record: microsomes, 1 µM. (Microsomes from liver hold many membrane-bound enzymes, among them those of drug oxidation.)
The nature of series [3]: Intrinsic clearance in human liver microsomes at 1 uM preincubated for 5 mins followed by NADPH addition and measured after 45 mins by LC/MS/MS analysis. Type of series: ADME, microsome. The conditions noted are these: read-out: CLH.
The nature of series [4]: Hepatic clearance in human liver microsomes at 1 uM preincubated for 5 mins followed by NADPH addition and measured after 45 mins by LC/MS/MS analysis. It is filed as ADME, microsome.
Series [5] can be described thus: Intrinsic clearance in Sprague-Dawley rat liver microsomes at 1 uM preincubated for 5 mins followed by NADPH addition and measured after 45 mins by LC/MS/MS analysis. The conditions noted are these: read-out: CLH. Type of series: ADME, microsome.
Series [6] in a line: Hepatic clearance in Sprague-Dawley rat liver microsomes at 1 uM preincubated for 5 mins followed by NADPH addition and measured after 45 mins by LC/MS/MS analysis. It is filed as ADME, microsome. The essentials:
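Pooled liver microsomes at 0.5 mg/mL: human (mixed gender), male Sprague-Dawley rat, or male CD-1 mouse, with test compound at 1 μM, triplicate. In vitro t1/2 is scaled to CLint (45 mg microsomes/g liver; 45 g liver/kg scaling factor). CLhep uses well-stirred model with hepatic blood flow 21 (human), 70 (rat), 90 (mouse) mL/min/kg.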

A short description of series [7]: Half life in Sprague-Dawley rat liver microsomes at 1 uM preincubated for 5 mins followed by NADPH addition and measured by LC/MS/MS analysis. It is filed as ADME, microsome. The conditions noted are these: microsomes, 1 µM.
A short description of series [8]: Intrinsic clearance in CD1 mouse liver microsomes at 1 uM preincubated for 5 mins followed by NADPH addition and measured after 45 mins by LC/MS/MS analysis. It is filed as ADME, microsome. The conditions noted are these: read-out: CLH.
A short description of series [9]: Hepatic clearance in CD1 mouse liver microsomes at 1 uM preincubated for 5 mins followed by NADPH addition and measured after 45 mins by LC/MS/MS analysis. It is filed as ADME, microsome.
The nature of series [10]: Half life in CD1 mouse liver microsomes at 1 uM preincubated for 5 mins followed by NADPH addition and measured by LC/MS/MS analysis. Type of series: ADME, microsome. The settings on record: mouse, microsomes, 1 µM.
Series [11] in a line: Maximum plasma concentration in BALB/c mouse at 25 mg/kg, po via gavage by […]. Type of series: ADME, organism-based. Further details: dose 25 mg/kg, route oral. The essentials:
as §1

Series [12] in a line: Plasma concentration in BALB/c mouse assessed as time until the compound becomes undetectable at 25 mg/kg, po via gavage […]. It is filed as ADME, organism-based. The settings on record: in vivo. The essentials:
as §1

Series [13] in a line: Drug uptake in BALB/c mouse heart at 25 mg/kg, po via gavage measured after 4 hrs post dose by […]. It is filed as ADME, organism-based. The settings on record: read-out: Drug uptake. The gist of the method: (§2)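 BALB/c mice get a single oral gavage dose of 25 mg/kg; tissues are collected 4 h post-dose. About 100 mg tissue is diluted 5-fold in PBS and homogenized. Homogenate is extracted as for plasma (ketoconazole internal standard, acetonitrile extraction) and quantified by HPLC-UV at 291 nm, 0.1 μM detection limit, n=2.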

Series [14] in a line: Drug uptake in BALB/c mouse lungs at 25 mg/kg, po via gavage measured after 4 hrs post dose by […]. Type of series: ADME, organism-based, Lung. The settings on record: read-out: Drug uptake. The essentials: as §2
Series [15] in a line: Drug uptake in BALB/c mouse spleen at 25 mg/kg, po via gavage measured after 4 hrs post dose by […]. The conditions noted are these: read-out: Drug uptake. Type of series: ADME, organism-based. The gist of the method: as §2
Series [16] can be described thus: Drug uptake in BALB/c mouse blood at 25 mg/kg, po via gavage measured after 4 hrs post dose by […]. Type of series: ADME, organism-based. The conditions noted are these: read-out: Drug uptake. The gist of the method:
as §2

The nature of series [17]: Drug uptake in BALB/c mouse brain at 25 mg/kg, po via gavage measured after 4 hrs post dose by […]. It is filed as ADME, organism-based. The conditions noted are these: read-out: Drug uptake. The essentials: as §2
The nature of series [18]: Drug uptake in BALB/c mouse liver at 25 mg/kg, po via gavage measured after 4 hrs post dose by […]. Type of series: ADME, organism-based. The conditions noted are these: read-out: Drug uptake. The essentials:
as §2

The nature of series [19]: Lipophilicity, log P of the compound. The conditions noted are these: octanol/water. It is filed as physicochemical.

For `O=C(N[C@@H](Cn1ccnc1)c1ccc(-c2ccccc2)cc1Cl)c1ccc(-c2nnc(-c3ccccc3)o2)cc1`, the Cmax in series [1] and in [11] was 28 µM each time. Besides, the t1/2 in [2] came to 60 min; in [7] it was 20 min; in series [10] it was 160 min. In addition, the results for the CLint scaled at 1 µM in series [3], in [5] and in series [8] were 20.9 mL/min/kg, 142 mL/min/kg and 34.2 mL/min/kg, respectively. Besides, the results for the CLhep predicted at 1 µM in [4], in [6] and in [9] were 10.5 mL/min/kg, 46.9 mL/min/kg and 24.8 mL/min/kg, respectively. In series [12], the Time was less than 10 h. Moreover, the concentration at 4 h in series [13] stood at 5 µM; in series [14] it was 8 µM; in series [15] it was 5 µM; in series [16] it was 9 µM; in [17], 100 nM; in [18], 21 µM. The compound also showed a logP in series [19] of 5.68.
